Measured values as given in ChEMBL document CHEMBL4118097, “Selective Inhibitors of Dual Leucine Zipper Kinase (DLK, MAP3K12) with Activity in a Model of Alzheimer's Disease” (J Med Chem, 2017).

Legend:
[1] = target: Ribosomal protein S6 kinase alpha-2 (Homo sapiens) (UniProt Q15349); experiment: Inhibition of recombinant full length GST-tagged human RSK3 expressed in insect cells at 1 uM by FRET assay relative to control
Outline: (§1)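 Single-concentration screen at 1 μM in Life Technologies SelectScreen, across a 220-kinase panel. Z′-LYTE format measures phosphorylation of a labeled peptide by FRET. Results are reported as percent inhibition.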

[2] = target: Histamine H1 receptor (Homo sapiens) (UniProt P35367); experiment: Binding affinity to recombinant human H1 receptor at 10 uM relative to control
Chain of Histamine H1 receptor (Homo sapiens) (P35367 whole entry): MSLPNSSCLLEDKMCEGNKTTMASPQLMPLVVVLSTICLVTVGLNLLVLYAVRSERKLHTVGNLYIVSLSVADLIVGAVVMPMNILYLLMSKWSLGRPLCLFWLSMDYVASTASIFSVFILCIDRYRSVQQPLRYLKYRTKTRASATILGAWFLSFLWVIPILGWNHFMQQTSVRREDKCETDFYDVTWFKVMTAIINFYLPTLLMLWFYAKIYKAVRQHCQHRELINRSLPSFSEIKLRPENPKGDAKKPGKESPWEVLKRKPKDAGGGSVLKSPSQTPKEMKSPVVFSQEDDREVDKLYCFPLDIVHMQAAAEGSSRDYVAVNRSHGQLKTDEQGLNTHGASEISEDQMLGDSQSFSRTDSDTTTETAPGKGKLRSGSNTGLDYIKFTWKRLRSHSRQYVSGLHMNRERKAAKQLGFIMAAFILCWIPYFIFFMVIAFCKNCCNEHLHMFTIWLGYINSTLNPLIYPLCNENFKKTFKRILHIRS
Outline: (§2)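 Broad radioligand-binding and enzyme screening panel covering 42 targets (biogenic amine and neuropeptide receptors, ion channels, neurotransmitter transporters, acetylcholinesterase). Single test concentration of 10 μM. Results expressed as binding relative to control, with a hit defined as >50% of control.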

[3] = target: Mitogen-activated protein kinase 8 (Homo sapiens, UniProt P45983); experiment: Inhibition of recombinant full length His-tagged human JNK1alpha1 expressed in baculovirus expression system by FRET assay
[4] = target: Serine/threonine-protein kinase PLK3 (Homo sapiens) (UniProt Q9H4B4); experiment: Inhibition of GST-tagged human PLK3 catalytic domain expressed in baculovirus expression system at 1 uM by FRET assay relative to control
[5] = target: NUAK family SNF1-like kinase 1 (Homo sapiens) (UniProt O60285); experiment: Inhibition of recombinant full length His-tagged human ARK5 expressed in baculovirus expression system at 1 uM by FRET assay relative to control
[6] = target: Maternal embryonic leucine zipper kinase (Homo sapiens) (UniProt Q14680); experiment: Inhibition of recombinant GST-tagged human MELK expressed in baculovirus expression system at 1 uM by FRET assay relative to control
Chain of Maternal embryonic leucine zipper kinase (Homo sapiens) (Q14680 whole entry, looked up): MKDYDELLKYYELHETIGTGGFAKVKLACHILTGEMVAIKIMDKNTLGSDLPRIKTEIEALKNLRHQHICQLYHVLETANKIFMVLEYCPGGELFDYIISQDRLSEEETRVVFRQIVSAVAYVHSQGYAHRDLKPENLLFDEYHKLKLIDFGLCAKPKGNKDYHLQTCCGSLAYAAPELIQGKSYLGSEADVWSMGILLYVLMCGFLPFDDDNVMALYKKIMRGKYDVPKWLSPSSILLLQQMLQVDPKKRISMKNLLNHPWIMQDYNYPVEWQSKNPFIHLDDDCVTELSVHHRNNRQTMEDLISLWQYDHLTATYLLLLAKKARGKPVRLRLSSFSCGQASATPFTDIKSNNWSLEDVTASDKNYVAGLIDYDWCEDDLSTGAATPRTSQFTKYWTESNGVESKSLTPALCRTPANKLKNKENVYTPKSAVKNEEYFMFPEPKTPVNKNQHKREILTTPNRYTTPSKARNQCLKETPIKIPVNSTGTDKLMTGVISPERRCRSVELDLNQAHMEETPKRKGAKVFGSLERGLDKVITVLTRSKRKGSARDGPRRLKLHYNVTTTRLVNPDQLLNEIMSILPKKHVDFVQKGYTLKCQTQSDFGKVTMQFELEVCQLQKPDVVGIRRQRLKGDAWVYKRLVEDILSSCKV
Outline: (§3)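 Single-point screen at 1 μM compound in a 220-kinase panel run by Life Technologies (SelectScreen). Z′-LYTE format: phosphorylation of a labeled peptide substrate read by FRET. Values are reported as percent inhibition.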

[7] = target: Serine/threonine-protein kinase 16 (Homo sapiens, UniProt O75716); experiment: Inhibition of recombinant full length His-tagged human STK16 expressed in baculovirus expression system at 1 uM by FRET assay relative to control
[8] = target: Mitogen-activated protein kinase kinase kinase 13 (Homo sapiens, UniProt O43283); experiment: Binding affinity to full length wild type human LZK (M1 to W966 residues) expressed in mammalian cells by KINOMEscan assay; assay type: cell-based
Chain of Mitogen-activated protein kinase kinase kinase 13 (O43283 whole entry, the tested form may be a part): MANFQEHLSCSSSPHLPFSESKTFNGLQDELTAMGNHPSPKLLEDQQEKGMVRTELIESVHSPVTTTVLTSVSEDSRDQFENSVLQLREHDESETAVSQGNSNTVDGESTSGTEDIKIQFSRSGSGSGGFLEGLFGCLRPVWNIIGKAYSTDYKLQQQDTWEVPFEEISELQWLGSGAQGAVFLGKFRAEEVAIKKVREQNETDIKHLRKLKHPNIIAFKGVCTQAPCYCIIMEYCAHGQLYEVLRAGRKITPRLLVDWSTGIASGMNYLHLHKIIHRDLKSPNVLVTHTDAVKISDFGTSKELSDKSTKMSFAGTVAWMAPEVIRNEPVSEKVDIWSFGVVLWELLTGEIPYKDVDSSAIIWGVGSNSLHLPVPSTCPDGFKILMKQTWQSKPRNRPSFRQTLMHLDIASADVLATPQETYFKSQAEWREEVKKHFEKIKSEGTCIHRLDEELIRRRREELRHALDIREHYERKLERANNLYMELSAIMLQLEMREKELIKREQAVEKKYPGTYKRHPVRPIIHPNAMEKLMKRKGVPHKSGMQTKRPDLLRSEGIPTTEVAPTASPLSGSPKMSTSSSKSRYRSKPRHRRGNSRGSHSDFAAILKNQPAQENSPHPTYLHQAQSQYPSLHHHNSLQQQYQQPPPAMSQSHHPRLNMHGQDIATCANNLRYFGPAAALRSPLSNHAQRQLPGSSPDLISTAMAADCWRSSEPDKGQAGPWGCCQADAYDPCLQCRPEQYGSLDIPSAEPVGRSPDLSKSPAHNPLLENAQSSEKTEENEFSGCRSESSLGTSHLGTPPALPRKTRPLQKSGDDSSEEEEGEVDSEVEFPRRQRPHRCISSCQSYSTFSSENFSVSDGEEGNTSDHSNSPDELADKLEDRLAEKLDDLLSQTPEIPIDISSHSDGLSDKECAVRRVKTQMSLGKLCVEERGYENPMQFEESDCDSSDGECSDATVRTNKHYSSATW

[9] = target: Testis-specific serine/threonine-protein kinase 1 (Homo sapiens) (UniProt Q9BXA7); experiment: Inhibition of recombinant full length His-tagged human TSSK1 expressed in baculovirus expression system at 1 uM by FRET assay relative to control
Chain of Testis-specific serine/threonine-protein kinase 1 (Homo sapiens) (Q9BXA7 whole entry): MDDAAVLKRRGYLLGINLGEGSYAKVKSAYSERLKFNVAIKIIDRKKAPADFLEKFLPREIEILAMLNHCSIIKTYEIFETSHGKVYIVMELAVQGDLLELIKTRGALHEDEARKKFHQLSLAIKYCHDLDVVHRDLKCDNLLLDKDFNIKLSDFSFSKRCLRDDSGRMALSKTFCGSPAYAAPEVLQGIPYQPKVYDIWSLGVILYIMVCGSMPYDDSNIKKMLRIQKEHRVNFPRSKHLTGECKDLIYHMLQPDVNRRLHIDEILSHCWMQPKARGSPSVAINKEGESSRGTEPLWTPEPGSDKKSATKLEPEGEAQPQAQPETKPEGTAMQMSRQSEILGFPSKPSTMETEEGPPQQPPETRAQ

[10] = target: Ribosomal protein S6 kinase alpha-1 (Homo sapiens) (UniProt Q15418); experiment: Inhibition of recombinant full length His-tagged human RSK1 expressed in baculovirus expression system at 1 uM by FRET assay relative to control
Chain of Ribosomal protein S6 kinase alpha-1 (Homo sapiens) (Q15418 whole entry): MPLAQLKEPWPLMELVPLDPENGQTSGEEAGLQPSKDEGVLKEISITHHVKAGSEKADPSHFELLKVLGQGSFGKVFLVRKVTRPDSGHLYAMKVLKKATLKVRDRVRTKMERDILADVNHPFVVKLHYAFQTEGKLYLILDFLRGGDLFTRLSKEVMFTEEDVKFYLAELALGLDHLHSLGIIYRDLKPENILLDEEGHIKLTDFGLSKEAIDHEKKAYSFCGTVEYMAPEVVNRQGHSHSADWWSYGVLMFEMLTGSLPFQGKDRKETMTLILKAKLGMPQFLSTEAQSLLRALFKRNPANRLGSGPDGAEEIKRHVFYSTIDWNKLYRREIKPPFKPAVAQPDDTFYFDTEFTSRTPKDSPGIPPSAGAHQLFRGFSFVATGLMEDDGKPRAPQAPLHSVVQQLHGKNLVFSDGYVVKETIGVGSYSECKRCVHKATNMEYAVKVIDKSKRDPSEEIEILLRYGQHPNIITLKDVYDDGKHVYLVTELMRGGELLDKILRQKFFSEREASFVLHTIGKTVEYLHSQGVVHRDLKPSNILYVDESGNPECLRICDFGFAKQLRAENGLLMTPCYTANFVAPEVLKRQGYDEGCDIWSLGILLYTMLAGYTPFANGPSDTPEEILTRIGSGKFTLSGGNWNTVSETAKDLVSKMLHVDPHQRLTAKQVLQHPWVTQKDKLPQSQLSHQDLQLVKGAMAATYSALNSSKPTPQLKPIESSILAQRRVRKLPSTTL

[11] = target: Serine/threonine-protein kinase Chk1 (Homo sapiens) (UniProt O14757); experiment: Inhibition of recombinant full length His-tagged human CHK1 expressed in baculovirus expression system at 1 uM by FRET assay relative to control
[12] = target: 3-phosphoinositide-dependent protein kinase 1 (Homo sapiens) (UniProt O15530); experiment: Inhibition of recombinant full length His-tagged human PDK1 expressed in baculovirus expression system at 1 uM by FRET assay relative to control
[13] = target: Vascular endothelial growth factor receptor 1 (Homo sapiens) (UniProt P17948); experiment: Inhibition of recombinant GST-tagged human FLT1 cytoplasmic domain expressed in baculovirus expression system at 1 uM by FRET assay relative to control; outline: as §3
[14] = target: Tyrosine-protein kinase CSK (Homo sapiens) (UniProt P41240); experiment: Inhibition of full length recombinant His-tagged human CSK cytoplasmic domain expressed in Escherichia coli at 1 uM by FRET assay relative to control
Chain of Tyrosine-protein kinase CSK (Homo sapiens) (P41240 2-450 limits assumed): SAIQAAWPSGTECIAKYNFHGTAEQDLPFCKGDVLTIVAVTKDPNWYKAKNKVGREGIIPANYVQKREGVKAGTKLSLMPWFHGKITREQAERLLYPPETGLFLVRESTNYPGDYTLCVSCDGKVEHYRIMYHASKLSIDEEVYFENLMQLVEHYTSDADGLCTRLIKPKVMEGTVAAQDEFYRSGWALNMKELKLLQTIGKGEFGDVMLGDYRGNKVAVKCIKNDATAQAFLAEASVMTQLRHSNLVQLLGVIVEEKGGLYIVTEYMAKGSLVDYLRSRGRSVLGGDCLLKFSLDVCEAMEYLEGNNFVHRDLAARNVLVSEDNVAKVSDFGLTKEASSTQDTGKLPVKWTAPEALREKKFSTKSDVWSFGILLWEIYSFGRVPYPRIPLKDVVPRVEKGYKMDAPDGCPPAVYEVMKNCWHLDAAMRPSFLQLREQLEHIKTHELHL

[15] = target: Tyrosine-protein kinase FRK (Homo sapiens) (UniProt P42685); experiment: Inhibition of recombinant full length GST-tagged human FRK cytoplasmoic domain expressed in baculovirus expression system at 1 uM by FRET assay relative to control; outline: as §1
[16] = target: D(2) dopamine receptor (Homo sapiens) (UniProt P14416); experiment: Binding affinity to recombinant human D2 short dopamine receptor at 10 uM relative to control; outline: as §2
[17] = target: Mitogen-activated protein kinase kinase kinase 9 (Homo sapiens, UniProt P80192); experiment: Inhibition of recombinant human GST-tagged MLK1 expressed in baculovirus expression system by FRET assay
[18] = target: Wee1-like protein kinase (Homo sapiens) (UniProt P30291); experiment: Inhibition of recombinant N-terminal full length GST-tagged human WEE1 expressed in baculovirus expression system at 1 uM by FRET assay relative to control; outline: as §1
[19] = target: Casein kinase I isoform epsilon (Homo sapiens) (UniProt P49674); experiment: Inhibition of CK1epsilon1 (unknown origin) at 1 uM by FRET assay relative to control
[20] = target: Receptor-interacting serine/threonine-protein kinase 2 (Homo sapiens) (UniProt O43353); experiment: Inhibition of recombinant His-tagged human RIPK2 catalytic domain (1 to 299 residues) expressed in baculovirus expression system at 1 uM by FRET assay relative to control; outline: as §1
Chain of Receptor-interacting serine/threonine-protein kinase 2 (Homo sapiens) (O43353 whole entry, the tested form may be a part): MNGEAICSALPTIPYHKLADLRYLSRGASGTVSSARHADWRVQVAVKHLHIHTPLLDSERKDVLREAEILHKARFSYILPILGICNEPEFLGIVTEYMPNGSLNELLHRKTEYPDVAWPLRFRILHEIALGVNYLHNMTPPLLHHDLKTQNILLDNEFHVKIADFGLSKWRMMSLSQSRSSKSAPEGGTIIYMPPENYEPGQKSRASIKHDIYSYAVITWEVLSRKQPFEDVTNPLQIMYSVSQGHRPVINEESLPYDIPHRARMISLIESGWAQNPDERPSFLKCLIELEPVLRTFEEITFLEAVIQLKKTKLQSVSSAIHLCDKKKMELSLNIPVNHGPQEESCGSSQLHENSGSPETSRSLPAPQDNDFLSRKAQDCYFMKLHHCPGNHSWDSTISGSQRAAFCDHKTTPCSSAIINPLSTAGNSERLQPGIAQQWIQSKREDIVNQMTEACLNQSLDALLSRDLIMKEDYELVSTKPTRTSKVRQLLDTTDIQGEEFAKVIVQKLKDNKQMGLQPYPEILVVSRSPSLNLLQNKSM

[21] = target: Serine/threonine-protein kinase N1 (Homo sapiens) (UniProt Q16512); experiment: Inhibition of full length recombinant GST-tagged human PRK1 expressed in baculovirus expression system at 1 uM by FRET assay relative to control
[22] = target: Adrenergic receptor alpha-1 (Homo sapiens) (UniProt P35348+P25100+P35368); experiment: Binding affinity to alpha1 adrenergic receptor (unknown origin) at 10 uM relative to control; assay type: protein assay; outline: as §2
[23] = target: Serine/threonine-protein kinase SIK2 (Homo sapiens) (UniProt Q9H0K1); experiment: Inhibition of SIK2 (unknown origin) at 1 uM by FRET assay relative to control
[24] = target: Sphingosine kinase 1 (Homo sapiens) (UniProt Q9NYA1); experiment: Inhibition of recombinant full length GST-tagged human SPHK1 expressed in baculovirus expression system at 1 uM by FRET assay relative to control; outline: as §1
[25] = target: Tyrosine-protein kinase Fgr (Homo sapiens) (UniProt P09769); experiment: Inhibition of recombinant full length His-tagged human FGR expressed in baculovirus expression system at 1 uM by FRET assay relative to control
Chain of Tyrosine-protein kinase Fgr (Homo sapiens) (P09769 2-529 limits assumed): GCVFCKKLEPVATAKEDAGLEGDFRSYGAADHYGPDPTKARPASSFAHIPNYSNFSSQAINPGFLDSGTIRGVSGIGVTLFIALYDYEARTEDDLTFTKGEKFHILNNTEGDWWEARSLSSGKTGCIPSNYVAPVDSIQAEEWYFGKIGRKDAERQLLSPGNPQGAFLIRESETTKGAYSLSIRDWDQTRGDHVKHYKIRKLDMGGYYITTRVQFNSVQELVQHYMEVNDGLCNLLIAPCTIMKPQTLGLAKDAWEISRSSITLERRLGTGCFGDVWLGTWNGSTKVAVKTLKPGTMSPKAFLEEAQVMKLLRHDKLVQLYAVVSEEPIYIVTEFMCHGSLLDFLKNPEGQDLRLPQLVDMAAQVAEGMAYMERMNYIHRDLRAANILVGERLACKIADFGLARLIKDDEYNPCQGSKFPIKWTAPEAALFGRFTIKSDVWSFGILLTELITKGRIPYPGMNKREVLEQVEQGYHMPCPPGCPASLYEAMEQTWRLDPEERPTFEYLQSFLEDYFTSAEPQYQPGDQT

[26] = target: Calcium/calmodulin-dependent protein kinase type II subunit beta (Homo sapiens) (UniProt Q13554); experiment: Inhibition of recombinant full length His-tagged human CaMK2beta expressed in baculovirus expression system at 1 uM by FRET assay relative to control
[27] = target: MAP kinase-interacting serine/threonine-protein kinase 1 (Homo sapiens) (UniProt Q9BUB5); experiment: Inhibition of recombinant human N-terminal full length GST-tagged MKNK1 expressed in baculovirus at 1 uM by FRET assay relative to control
[28] = target: Non-receptor tyrosine-protein kinase TYK2 (Homo sapiens) (UniProt P29597); experiment: Inhibition of recombinant N-terminal GST-tagged human TYK2 (833 to 1187 residues) expressed in baculovirus expression system at 1 uM by FRET assay relative to control; outline: as §1

SMILES | inhibition [1] [%] | Activity [2] [%] | IC50 [3] [µM] | inhibition [4] [%] | inhibition [5] [%] | inhibition [6] [%] | inhibition [7] [%] | Kd [8] [µM] | inhibition [9] [%] | inhibition [10] [%] | inhibition [11] [%] | inhibition [12] [%] | inhibition [13] [%] | inhibition [14] [%] | inhibition [15] [%] | Activity [16] [%] | IC50 [17] [µM] | inhibition [18] [%] | inhibition [19] [%] | inhibition [20] [%] | other results
CC(C)n1nc(-c2cnc(N)c(OC(F)(F)F)c2)cc1[C@H]1[C@@H]2CN(C3COC3)C[C@@H]21 | 3.6 | > 50 | > 10 | -3.8 | 30.1 | 30.4 | 50.3 | 0.46 | 9.4 | 5.5 | 4.4 | 3.3 | 4.8 | 6.8 | 14.4 | > 50 | 5.92 | 4.9 | 1.5 | 34.2 | inhibition [21]: 5.3%; Activity [22]: > 50%; inhibition [23]: 10.8%; inhibition [24]: -0.2%; inhibition [25]: 31.9%; inhibition [26]: 10.6%; inhibition [27]: 1.1%; inhibition [28]: 10.7%
Nc1ncc(-c2cc([C@H]3[C@@H]4CN(C5COC5)C[C@@H]43)n(CC3CC3)n2)cc1C(F)(F)F | 3.5 | > 50 | > 10 | 0.6 | 29.1 | 12.6 | 33.2 | 0.12 | 11.5 | 2.1 | 2.9 | -2.7 | -0.6 | 14.8 | 19.7 | > 50 | 3.5 | 7.1 | 9.5 | 41.4 | inhibition [21]: -8%; Activity [22]: > 50%; inhibition [23]: 18.4%; inhibition [24]: -3.3%; inhibition [25]: 32.2%; inhibition [26]: 1.6%; inhibition [27]: -3.8%; inhibition [28]: 9.3%
